A selection: hits, their analogues and other compounds. The true share with any hit is near 1.9%.
Runt-CBFb FRET: Runt domain-CBFb interaction inhibition | Q01196+Q13951 | Cerulean-Runt/Venus-CBFb FRET ratio 530/480, 1 h | inhibition, % at 20 µM | 220,000 compounds, 0.46% hits | AID 1496;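 active = inhibition over about 50% at 20 µM in the single-dose screen, limit read from the data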;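 also: 0% = DMSO wells and 100% = excess unlabeled CBFb competitor control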
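Schedule: protein complex preformed 1 h, compound exposure 1 h, room temperature, dark; test system: Cerulean-labeled Runt domain protein; amount: 100 nM per protein; buffer or medium: Tris 50 mM pH 7.5, KCl, K2SO4, 0.01% BSA; read-out: loss of energy transfer signal; detection: FRET fluorescence; controls: 5 µM unlabeled CBFb as full-inhibition high control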
Hck-Nef inh: blocks Nef-activated human Hck kinase; inhibition, % at 20 µM; Recombinant Hck-YEEI plus Nef, Z-Lyte FRET kinase assay; P08631; 220,000 compounds, 0.68% hits; AID 463187;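 active = Hck-Nef kinase inhibition above about 50%, limit read from the data; inactive = inhibition below that limit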;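 also: 0% = DMSO with Hck plus Nef and 100% = Hck alone without Nef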
Target sequence (P08631 whole entry, looked up): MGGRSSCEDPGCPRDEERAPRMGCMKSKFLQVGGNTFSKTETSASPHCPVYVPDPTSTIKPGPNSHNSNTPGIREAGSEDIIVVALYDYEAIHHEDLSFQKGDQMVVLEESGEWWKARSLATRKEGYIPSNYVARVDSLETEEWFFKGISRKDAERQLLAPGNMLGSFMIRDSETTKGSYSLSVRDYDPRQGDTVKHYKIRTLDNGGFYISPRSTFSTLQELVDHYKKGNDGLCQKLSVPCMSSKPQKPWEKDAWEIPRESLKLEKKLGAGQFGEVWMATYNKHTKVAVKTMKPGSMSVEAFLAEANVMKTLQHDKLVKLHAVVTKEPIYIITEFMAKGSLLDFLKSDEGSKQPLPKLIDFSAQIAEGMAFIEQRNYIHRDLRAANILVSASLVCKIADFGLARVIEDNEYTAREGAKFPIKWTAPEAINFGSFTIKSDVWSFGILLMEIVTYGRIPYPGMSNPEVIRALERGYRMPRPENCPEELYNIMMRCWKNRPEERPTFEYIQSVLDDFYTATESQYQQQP
RanGTP-Impb inh: disruptors of Ran-importin-beta complex formation – biochemical, FRET, CFP-Ran, YFP-importin-beta, homogeneous, primary screen; cell-free CFP-Ran/YFP-importin-beta FRET ratio; inhibition, % (concentration not given with the values); 300,000 compounds, 1.1% hits;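 active = more than half of the replicate wells show a fall in the fluorescence ratio signal beyond about 16%, limit read from the data, passing the limit was not always enough; inconclusive = exactly half of the replicate wells pass the set limit; inactive = fewer than half of replicates pass the limit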;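 also: 0% = DMSO wells and 100% = Ran loaded with GDP instead of GTP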
TbHK1 inh: T. brucei hexokinase 1 inhibition; recombinant TbHK1, G6PDH-coupled NADH A340; inhibition, % at 10 µM; 220,000 compounds, 0.11% hits; AID 1430;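 active = inhibition of 50% or more in the single-dose primary screen; inactive = inhibition below 50%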
Runt-SMMHC FRET: Runt domain-CBFb-SMMHC interaction inhibition. Q01196+Q13951. Cerulean-Runt/Venus-CBFb-SMMHC FRET ratio 530/480, 1 h. inhibition, % at 20 µM. 220,000 compounds, 0.74% hits. AID 1434;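 active = mean inhibition across duplicate retests at 20 µM reaching about 50%, limit read from the data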;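 also: 0% = DMSO wells and 100% = wells with excess untagged CBFb-SMMHC; inhibitors lower the FRET ratio by blocking Runt binding to CBFb-SMMHC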
Active calls of the source: *; ? = inconclusive; / = no result shown.

SMILES	Runt-CBFb FRET	Hck-Nef inh	RanGTP-Impb inh	TbHK1 inh	Runt-SMMHC FRET
O=c1[nH]c(C2CCCN(S(=O)(=O)c3ccccc3)C2)nc2c1nnn2Cc1ccccc1Br (stereo not drawn)	/	/	2	/	/
Fc1ccc(-c2cc(C(F)(F)F)n3ncnc3n2)cc1	2	20	3	-17	1
O=C(CCCn1c(=S)[nH]c2cc3c(cc2c1=O)OCO3)NCc1ccccc1Cl	/	/	0	/	/
CSCC(C)N1CCC(n2nccc2NC(=O)c2ccccc2C)CC1 (stereo not drawn)	/	/	21*	/	/
O=C(CN1CCN(Cc2ccc3c(c2)OCO3)CC1)N1CCc2[nH]c3ccc(F)cc3c2C1	-18	-3	-5	-9	-21
O=C(Cn1c(=O)n(-c2cccc(C(F)(F)F)c2)c(=O)c2sccc21)NCC1CCCO1 (stereo not drawn)	/	/	0	/	/
COc1cc(CN2CCC(C(=O)NCC(C)(C)CN(C)C)CC2)ccc1OCc1ccccc1	/	/	0	/	/
CC12CCC(C(=O)NCc3ccccn3)(OC1=O)C2(C)C (stereo not drawn)	2	1	-3	3	-2
CC(C)=NNc1nc2c(c(=O)[nH]c(=O)n2C)n1CCc1ccccc1	0	19	-1	3	-2
Cc1ccc(-n2cnc3cc(NCc4cccs4)ccc32)cc1	5	-1	19*	-1	12
O=C(NC(=S)Nc1ccc(S(=O)(=O)NC2CCCCC2)cc1)c1cccs1	3	2	5	2	4
CC(=O)Nc1ccc(C2=NN(c3ccccc3)C(c3cccs3)C2)cc1 (stereo not drawn)	23	24	1	-3	55*
CC1CN(CC(=O)N2CCc3[nH]c4ccccc4c3C2)CC(C)O1 (stereo not drawn)	-28	-2	28*	4	-7
CC(C)(C)c1csc(NC(=O)c2cccnc2)n1	/	/	36*	/	/
COc1ccc(OC)c(C2CC(=O)N3CN(c4ccccc4)CSC3=C2C#N)c1 (stereo not drawn)	33	0	-7	-23	62*
CN1CCc2c(sc(NC(=O)c3cc4cc([N+](=O)[O-])ccc4s3)c2C(N)=O)C1	5	21	4	-17	17
Cc1cc(=O)oc2c(C)c(OC(=O)c3ccco3)ccc12	/	/	1	/	/
Cc1ccc(C)c(-n2c3nc(=O)[nH]c(=O)c-3cc3cc([N+](=O)[O-])ccc32)c1	45	4	/	12	12
COC(=O)c1nc2nc(-c3cccs3)cc(C(F)(F)F)n2n1	8	13	3	-31	30
N=c1oc2ccc3ccccc3c2cc1C(N)=S	118*	23	76*	-11	92*
O=C(CN1C(=O)CSc2ccc(S(=O)(=O)N3CCOCC3)cc21)NCCCN1CCOCC1	-1	17	151*	-3	-2
Cc1c2c(n3c(nc4ccccc43)c1C#N)N(c1ccccc1)CC2	16	6	/	-5	79*
COC(=O)CNC(=O)COC(=O)Cc1ccc(Cl)cc1	0	2	2	0	0
O=C(COC(=O)[C@@H]1CC(O)CN1S(=O)(=O)c1ccc(Cl)cc1)NC(=O)NCc1ccccc1 (stereo partly drawn)	/	/	5	/	/
O=S(=O)(Cc1ccccc1)N1CCN(c2ccccc2)CC1	/	2	59*	2	-4
SMILES	Runt-CBFb FRET	Hck-Nef inh	RanGTP-Impb inh	TbHK1 inh	Runt-SMMHC FRET
CC(Nc1cc(C)cc(C)c1)=[N+](C)CCNS(=O)(=O)c1ccc(Cl)cc1	/	/	-1	/	/
O=C(/C=C/c1cn(CC(O)CN2CCCCC2)c2ccccc12)c1ccccc1 (stereo not drawn)	-18	0	-11	-3	-64
Cc1ccccc1-n1nc2c(c1NC(=O)c1cc3ccccc3oc1=O)CS(=O)(=O)C2	10	1	17*	5	39
O=c1n(Cc2ccccc2F)c2ccccc2n1Cc1ccccc1F	-1	8	4	6	-3
Cc1ccc2[nH]c(=O)c(C(c3nnnn3Cc3ccccc3)N3CCc4ccccc43)cc2c1 (stereo not drawn)	11	-2	20*	-15	-1
CCCCCNc1nc(NCCCO)c(C#N)c2c1CN(C)CC2	34	11	146*	-35	79*
O=c1cc(N2CCCC2)[nH]c(=O)n1-c1ccc(Cl)cc1	-88	4	59*	5	1
COc1cccc2[nH]c3ccccc3c(=O)c12	/	/	127*	/	/
CCc1c(C)c(C#N)c2nc3ccccc3n2c1Cl	-10	4	21*	-5	-31
N=c1c(C(=O)NCC2CCCO2)cc2c(=O)n3ccccc3nc2n1Cc1ccccc1Cl (stereo not drawn)	/	/	188*	/	/
COc1ccc(CNCC(O)(c2ccc(F)cc2)c2ccc(F)cc2)cc1	-1	23	3	2	4
CCC(NC(=O)OCc1ccccc1)C(=O)Oc1ccc2ccc(=O)oc2c1 (stereo not drawn)	/	/	21*	/	/
COC(=O)CCc1c(C)c(C#N)c2nc3ccccc3n2c1N1CCCC1	13	4	17*	-9	62
CC(=Nc1ccccc1)C1=C(O)COC1=O	1	-16	-2	-5	3
CCCS(=O)(=O)c1c(S(=O)(=O)CCC)c2cc(-c3ccncc3)ccn2c1C(=O)OC	18	20	-2	-14	109*
Cc1ccc(N(C)S(=O)(=O)c2ccc3c(c2)CC(C)N3C(=O)C2CC2)cc1 (stereo not drawn)	/	/	51*	/	/
Cc1nc2nc(-c3ccccc3)cn2nc1C	46	0	111*	-11	60*
CCN(CC)c1ccc2c(Cl)cc(=O)oc2c1	40	66*	74*	-6	-20
C=CCN1C(=O)/C(=C2/Sc3ccccc3N2CCCS(=O)(=O)O)SC1=S	66*	6	45*	12	65*
C=CCn1c(SCn2nnc3ccccc3c2=O)nnc1C1CCCCC1	1	3	-3	11	7
COc1ccccc1-c1noc2ncnc(Nc3ccc4c(c3)OCO4)c12	/	/	-2	/	/
Cc1ccc(-c2nnc(OCc3nc4ccccc4n3C)c3ccccc23)cc1	/	/	-2	/	/
Cc1cc(C)c2nc(N3CCCN(C(=O)c4cnccn4)CC3)c(C#N)cc2c1	11	15	39*	-1	31
NNC(=O)C=C1CCN(c2ncc(C(F)(F)F)cc2Cl)CC1	2	0	-1	2	1
CCCCCCCc1nn2c(=O)cc(O)nc2s1	1	3	1	11	1
Cc1ccc(Cn2c(=N)c(C(=O)NCc3ccco3)cc3c(=O)n4ccccc4nc32)cc1	29	17	114*	-9	/
N#C/C(=C/c1ccc(F)cc1)c1nnc(NC(=O)c2ccccc2)s1	2	-14	-5	-15	81*

Screens deposited in PubChem BioAssay by several laboratories.
